What was measured:
[1] = target: T1, Integrin alpha-IIb/beta-3 (Homo sapiens, UniProt P05106+P08514); assay: Displacement of [125I]L-692884 from purified Fibrinogen Receptor activated by coating onto yttrium silicate; type: protein-complex assay
Procedure, shortened: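 Purified human GPIIb/IIIa activated by coating on yttrium silicate SPA beads (~0.3 nM) with ~0.3 nM [125I]L-692,884 in 20 mM HEPES, 0.15 M NaCl, pH 7.5, at room temperature. Competitor was tested over a wide concentration range. After equilibration, bound CPM was fitted by nonlinear least squares with a Hill slope to give ED50.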

[2] = species on record: Homo sapiens; assay: Inhibition of aggregation of human gel-filtered platelets was measured by light transmittance method.; type: functional
Procedure, shortened: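 Human gel-filtered platelets, 2 × 10⁸/mL, with 0.1 mg/mL human fibrinogen and 1 mM CaCl₂ at 37 °C. Aggregation was started with 10 μM ADP added last and followed by light transmittance. IC50 is the concentration halving the aggregation rate vs the uninhibited control, from at least two determinations.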

[3] = target: T1, Integrin alpha-IIb/beta-3; assay: Displacement of L-736,622 from purified resting Fibrinogen Receptor; type: protein-complex assay
Procedure, shortened: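 Human platelet GPIIb/IIIa, unactivated form from Sephacryl S-300HR (typically 600 nM), in Triton X-100 buffer pH 7.4 with Ca²⁺/Mg²⁺. Used 1 μM fluorescent ligand L-736,622 at room temperature, read by fluorescence displacement. KD was calculated using 3.7 nM as the probe KD.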

[4] = test system: Homo sapiens; assay: Inhibition of ADP induced platelet aggregation 75 minutes after administration of 10 ug/kg by gastric lavage; type: functional; settings: 1.25 h
Procedure, shortened: (§1)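 Conscious mongrel dogs dosed by gastric lavage with aqueous solution (5 mL, sterile water vehicle); citrated blood at baseline and 20–480 min. PRP (2 × 10⁸ platelets/mL, 37 °C, stirred) aggregated with 10 μM ADP + 1 μM epinephrine; light transmittance; percent inhibition vs pretreatment response. n = 4 or 8.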

[5] = test system: Canis familiaris; assay: Compound was tested for inhibition of extent of ADP-induced platelet aggregation between 1 and 15 min at 30 ug/Kg intravenous bolus in dogs; type: functional; settings: Canis lupus familiaris
[6] = target: Integrin alpha-5/beta-1 (Homo sapiens, UniProt P05556+P08648); assay: Inhibition of human umbilical vein endothelial cells (HUVEC) attachment to fibronectin; type: functional, cell-based
[7] = target: Integrin alpha-V/beta-3 (Homo sapiens, UniProt P05106+P06756); assay: Inhibition of human umbilical vein endothelial cells (HUVEC) attachment to vitronectin (VN); type: functional, cell-based
[8] = test system: Canis familiaris; assay: Ex vivo inhibition of platelet aggregation at 24 hr after the oral administration of 100 mg/kg in dogs; type: functional; settings: Canis lupus familiaris
Procedure, shortened: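 Conscious dogs (n = 4) dosed orally with crystalline compound in gelatin capsules at 100 µg/kg. Ex vivo aggregation was read 24 h later in citrated PRP (2 × 10⁸ platelets/mL, 37 °C, light transmittance). It was expressed as percent inhibition vs the pretreatment baseline.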

[9] = test system: Homo sapiens; assay: Inhibition of ADP induced platelet aggregation after administration of 10 ug/kg by gastric lavage; type: functional; procedure, shortened: as §1
[10] = target: T1, Integrin alpha-IIb/beta-3; assay: Inhibition of human umbilical vein endothelial cells (HUVEC) attachment to fibrinogen (FG); type: functional, cell-based

Integrin alpha-5/beta-1, sequence (P05556 21-798 limits assumed): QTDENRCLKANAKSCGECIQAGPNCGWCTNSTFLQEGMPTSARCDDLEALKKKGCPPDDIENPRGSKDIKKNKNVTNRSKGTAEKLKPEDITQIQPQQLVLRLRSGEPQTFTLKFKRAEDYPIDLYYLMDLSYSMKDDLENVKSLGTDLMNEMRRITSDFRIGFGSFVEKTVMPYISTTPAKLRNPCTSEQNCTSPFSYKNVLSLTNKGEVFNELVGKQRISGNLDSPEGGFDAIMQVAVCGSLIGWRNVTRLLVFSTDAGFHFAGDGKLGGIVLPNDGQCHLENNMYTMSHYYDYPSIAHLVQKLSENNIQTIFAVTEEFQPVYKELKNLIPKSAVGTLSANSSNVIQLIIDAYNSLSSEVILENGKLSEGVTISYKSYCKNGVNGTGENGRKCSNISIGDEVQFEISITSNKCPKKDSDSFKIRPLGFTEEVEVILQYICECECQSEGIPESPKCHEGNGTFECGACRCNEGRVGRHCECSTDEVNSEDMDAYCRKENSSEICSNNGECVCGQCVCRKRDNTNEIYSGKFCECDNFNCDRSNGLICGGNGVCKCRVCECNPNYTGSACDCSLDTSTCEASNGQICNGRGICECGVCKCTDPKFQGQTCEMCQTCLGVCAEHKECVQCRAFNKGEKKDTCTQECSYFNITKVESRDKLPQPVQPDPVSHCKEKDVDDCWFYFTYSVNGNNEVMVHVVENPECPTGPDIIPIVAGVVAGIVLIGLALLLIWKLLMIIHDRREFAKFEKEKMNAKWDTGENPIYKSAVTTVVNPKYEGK
Integrin alpha-5/beta-1, sequence (P08648 42-894 limits assumed): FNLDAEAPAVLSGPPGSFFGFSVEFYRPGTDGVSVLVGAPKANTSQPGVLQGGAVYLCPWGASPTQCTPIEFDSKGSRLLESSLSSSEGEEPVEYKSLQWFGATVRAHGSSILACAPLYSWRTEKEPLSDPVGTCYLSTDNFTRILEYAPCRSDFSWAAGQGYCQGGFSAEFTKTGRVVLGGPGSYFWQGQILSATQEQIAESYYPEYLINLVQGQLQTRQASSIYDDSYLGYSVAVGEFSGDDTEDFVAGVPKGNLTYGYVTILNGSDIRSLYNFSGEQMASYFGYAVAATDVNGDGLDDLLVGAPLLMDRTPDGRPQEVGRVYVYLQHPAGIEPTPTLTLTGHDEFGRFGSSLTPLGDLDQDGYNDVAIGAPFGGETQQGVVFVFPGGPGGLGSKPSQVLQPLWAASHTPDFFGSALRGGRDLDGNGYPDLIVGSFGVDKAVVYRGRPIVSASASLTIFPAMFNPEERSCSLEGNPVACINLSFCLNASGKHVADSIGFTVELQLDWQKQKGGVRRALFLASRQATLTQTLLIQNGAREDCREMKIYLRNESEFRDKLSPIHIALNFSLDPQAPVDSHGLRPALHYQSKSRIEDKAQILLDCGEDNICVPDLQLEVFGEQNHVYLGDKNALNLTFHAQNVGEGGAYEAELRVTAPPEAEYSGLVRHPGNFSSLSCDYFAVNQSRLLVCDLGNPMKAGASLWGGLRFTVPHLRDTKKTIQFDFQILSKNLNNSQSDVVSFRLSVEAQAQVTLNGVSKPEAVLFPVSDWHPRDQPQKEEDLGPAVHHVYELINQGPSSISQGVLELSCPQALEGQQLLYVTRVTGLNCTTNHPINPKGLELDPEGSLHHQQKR
Integrin alpha-5/beta-1, sequence (P08648 895-1049 limits assumed): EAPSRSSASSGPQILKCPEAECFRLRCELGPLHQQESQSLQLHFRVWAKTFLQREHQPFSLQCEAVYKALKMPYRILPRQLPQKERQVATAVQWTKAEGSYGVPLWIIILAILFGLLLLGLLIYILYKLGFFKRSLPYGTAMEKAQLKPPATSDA
Integrin alpha-V/beta-3, sequence (P05106 27-788 limits assumed): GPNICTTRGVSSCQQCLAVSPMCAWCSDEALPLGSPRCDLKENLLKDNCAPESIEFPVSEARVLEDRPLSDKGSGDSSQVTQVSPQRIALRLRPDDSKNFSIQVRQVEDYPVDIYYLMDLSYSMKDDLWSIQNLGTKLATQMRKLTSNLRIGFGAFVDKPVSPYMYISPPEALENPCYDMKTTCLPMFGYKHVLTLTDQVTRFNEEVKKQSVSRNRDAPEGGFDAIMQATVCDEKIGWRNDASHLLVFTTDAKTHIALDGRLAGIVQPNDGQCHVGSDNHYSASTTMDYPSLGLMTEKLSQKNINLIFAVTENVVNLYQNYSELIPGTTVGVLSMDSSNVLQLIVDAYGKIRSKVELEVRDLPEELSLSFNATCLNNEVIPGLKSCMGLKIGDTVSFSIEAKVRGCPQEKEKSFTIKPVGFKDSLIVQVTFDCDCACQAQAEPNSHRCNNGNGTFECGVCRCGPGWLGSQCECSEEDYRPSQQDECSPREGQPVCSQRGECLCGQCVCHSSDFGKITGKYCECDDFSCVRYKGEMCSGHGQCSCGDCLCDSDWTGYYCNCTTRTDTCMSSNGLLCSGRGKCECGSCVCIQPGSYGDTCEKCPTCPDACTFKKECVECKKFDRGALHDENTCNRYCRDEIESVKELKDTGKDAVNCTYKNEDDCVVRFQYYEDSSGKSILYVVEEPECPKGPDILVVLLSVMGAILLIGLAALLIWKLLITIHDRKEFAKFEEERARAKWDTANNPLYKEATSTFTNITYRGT
Integrin alpha-V/beta-3, sequence (P06756 31-889 limits assumed): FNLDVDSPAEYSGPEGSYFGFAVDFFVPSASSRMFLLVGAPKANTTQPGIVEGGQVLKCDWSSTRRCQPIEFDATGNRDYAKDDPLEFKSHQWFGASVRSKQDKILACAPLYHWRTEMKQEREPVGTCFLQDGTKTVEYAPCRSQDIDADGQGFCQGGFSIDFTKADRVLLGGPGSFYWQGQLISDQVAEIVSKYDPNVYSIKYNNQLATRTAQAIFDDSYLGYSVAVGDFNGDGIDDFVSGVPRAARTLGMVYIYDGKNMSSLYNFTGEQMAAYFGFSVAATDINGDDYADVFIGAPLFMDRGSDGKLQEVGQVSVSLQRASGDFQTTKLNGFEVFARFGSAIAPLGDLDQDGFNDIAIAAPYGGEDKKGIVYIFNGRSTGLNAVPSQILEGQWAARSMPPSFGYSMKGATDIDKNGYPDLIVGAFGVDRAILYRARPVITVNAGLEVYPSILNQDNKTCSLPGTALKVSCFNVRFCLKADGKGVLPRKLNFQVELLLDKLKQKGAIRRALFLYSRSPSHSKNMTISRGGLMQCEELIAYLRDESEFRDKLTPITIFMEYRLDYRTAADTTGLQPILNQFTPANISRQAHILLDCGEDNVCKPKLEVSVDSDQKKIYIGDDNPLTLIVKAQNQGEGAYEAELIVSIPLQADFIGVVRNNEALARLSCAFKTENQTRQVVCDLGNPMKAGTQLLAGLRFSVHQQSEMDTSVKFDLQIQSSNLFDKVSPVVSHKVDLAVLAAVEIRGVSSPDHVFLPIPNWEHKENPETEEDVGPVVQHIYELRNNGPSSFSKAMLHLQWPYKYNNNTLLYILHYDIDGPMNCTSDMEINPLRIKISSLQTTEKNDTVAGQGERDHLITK
Integrin alpha-V/beta-3, sequence (P06756 891-1048 limits assumed): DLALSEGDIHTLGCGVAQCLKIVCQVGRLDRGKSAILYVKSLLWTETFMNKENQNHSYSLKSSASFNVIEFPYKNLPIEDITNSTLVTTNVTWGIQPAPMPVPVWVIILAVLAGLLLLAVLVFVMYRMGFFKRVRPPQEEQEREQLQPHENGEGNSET

SMILES	ED50 [1]	IC50 [2]	Kd [3]	inhibition in vivo at 0.01 mg/kg [4]	inhibition in vivo at 0.03 mg/kg [5]	IC50 [6]	IC50 [7]	inhibition in vivo at 100 mg/kg [8]	inhibition in vivo at 0.01 mg/kg [9]	IC50 [10]
O=C(O)CCNC(=O)c1cc2n(n1)CCCN(CCC1CCNCC1)C2=O	46 nM	470 nM	680 nM							
CCCCS(=O)(=O)N[C@@H](CNC(=O)c1cc2n(n1)CCCN(CCC1CCNCC1)C2=O)C(=O)O	0.12 nM		1.4 nM	76%						
CCCCS(=O)(=O)N[C@@H](CNC(=O)c1cc2n(n1)CCN(CCC1CCNCC1)C2=O)C(=O)O	0.12 nM	9 nM	1.8 nM							
C[C@H](CC(=O)O)NC(=O)CN1CCC[C@@H](CCC2CCNCC2)C1=O	5 nM		600 nM		> 90%					
O=C(O)CCNC(=O)c1cc2n(n1)CCN(CCC1CCNCC1)C2=O	72 nM	250 nM	590 nM							
Cc1ccc(S(=O)(=O)N[C@@H](CNC(=O)c2cc3n(n2)CCCN(CCC2CCNCC2)C3=O)C(=O)O)cc1	0.08 nM	8 nM	1.1 nM			> 300000 nM	> 300000 nM	> 85%	> 65%	> 300000 nM
